Experimental data reported in ChEMBL document CHEMBL1148591, “Isothiazolopyridones: synthesis, structure, and biological activity of a new class of antibacterial agents” (J Med Chem, 2006).
In brackets after ≈: the same amount, converted by molar mass. Activity calls are given as the source filed them. The rule behind the calls is not given here.

Legend:
[1] = target: DNA topoisomerase 4 subunit A (Staphylococcus aureus, UniProt P0C1U9); test: Inhibition of topoisomerase 4 decatenation in Staphylococcus aureus ATCC 29213
DNA topoisomerase 4 subunit A, sequence (P0C1U9 whole entry): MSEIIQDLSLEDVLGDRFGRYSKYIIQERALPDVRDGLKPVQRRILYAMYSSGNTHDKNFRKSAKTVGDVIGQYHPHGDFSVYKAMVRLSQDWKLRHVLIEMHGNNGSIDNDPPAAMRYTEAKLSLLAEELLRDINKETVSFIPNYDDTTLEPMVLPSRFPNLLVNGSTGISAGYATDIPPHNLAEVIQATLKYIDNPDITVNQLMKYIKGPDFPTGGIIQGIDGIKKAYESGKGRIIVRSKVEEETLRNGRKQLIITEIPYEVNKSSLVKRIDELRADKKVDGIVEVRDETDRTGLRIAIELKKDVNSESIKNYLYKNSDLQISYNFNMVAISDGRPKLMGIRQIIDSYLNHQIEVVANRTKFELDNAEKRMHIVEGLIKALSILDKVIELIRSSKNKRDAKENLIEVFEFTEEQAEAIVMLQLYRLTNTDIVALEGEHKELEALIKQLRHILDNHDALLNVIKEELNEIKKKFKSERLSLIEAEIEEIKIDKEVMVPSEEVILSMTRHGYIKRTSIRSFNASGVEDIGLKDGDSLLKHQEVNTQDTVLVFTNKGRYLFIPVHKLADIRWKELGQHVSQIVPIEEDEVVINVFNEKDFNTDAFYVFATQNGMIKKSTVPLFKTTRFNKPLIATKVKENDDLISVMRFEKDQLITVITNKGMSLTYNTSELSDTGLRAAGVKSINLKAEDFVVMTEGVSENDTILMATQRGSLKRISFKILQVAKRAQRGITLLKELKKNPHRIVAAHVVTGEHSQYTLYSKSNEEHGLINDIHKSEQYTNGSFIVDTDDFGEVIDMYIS

[2] = target: DNA topoisomerase II (Homo sapiens) (UniProt P11388+Q02880); test: Activity against human topoisomerase 2; type: protein assay
Outline: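 Human topoisomerase II DNA cleavage assay. The read-out is EC₂, the drug concentration that enhances enzyme-mediated cleavage of double-stranded DNA 2-fold.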

[3] = target: DNA gyrase (Staphylococcus aureus) (UniProt P0A0K8+P20831); test: Inhibition of DNA gyrase supercoiling in Staphylococcus aureus ATCC 29213; type: protein-complex assay
DNA gyrase (Staphylococcus aureus), sequence (P0A0K8 2-644 limits assumed): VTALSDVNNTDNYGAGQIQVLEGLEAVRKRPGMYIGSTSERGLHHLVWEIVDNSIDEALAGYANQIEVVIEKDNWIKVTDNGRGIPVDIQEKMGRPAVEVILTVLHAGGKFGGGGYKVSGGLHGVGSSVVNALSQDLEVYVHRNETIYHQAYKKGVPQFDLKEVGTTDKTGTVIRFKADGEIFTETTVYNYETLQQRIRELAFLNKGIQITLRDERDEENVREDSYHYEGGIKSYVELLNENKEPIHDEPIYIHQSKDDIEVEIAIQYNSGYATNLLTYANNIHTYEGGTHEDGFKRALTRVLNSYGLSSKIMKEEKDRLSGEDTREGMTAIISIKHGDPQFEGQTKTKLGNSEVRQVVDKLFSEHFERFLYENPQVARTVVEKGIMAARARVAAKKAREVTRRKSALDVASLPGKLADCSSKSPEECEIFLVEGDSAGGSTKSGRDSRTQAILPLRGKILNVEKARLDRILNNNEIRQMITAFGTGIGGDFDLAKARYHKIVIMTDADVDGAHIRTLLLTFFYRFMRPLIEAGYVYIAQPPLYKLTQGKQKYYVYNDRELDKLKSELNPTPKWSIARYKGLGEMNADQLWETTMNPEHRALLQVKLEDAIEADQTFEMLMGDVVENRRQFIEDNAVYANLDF
DNA gyrase (Staphylococcus aureus), sequence (P20831 whole entry partner): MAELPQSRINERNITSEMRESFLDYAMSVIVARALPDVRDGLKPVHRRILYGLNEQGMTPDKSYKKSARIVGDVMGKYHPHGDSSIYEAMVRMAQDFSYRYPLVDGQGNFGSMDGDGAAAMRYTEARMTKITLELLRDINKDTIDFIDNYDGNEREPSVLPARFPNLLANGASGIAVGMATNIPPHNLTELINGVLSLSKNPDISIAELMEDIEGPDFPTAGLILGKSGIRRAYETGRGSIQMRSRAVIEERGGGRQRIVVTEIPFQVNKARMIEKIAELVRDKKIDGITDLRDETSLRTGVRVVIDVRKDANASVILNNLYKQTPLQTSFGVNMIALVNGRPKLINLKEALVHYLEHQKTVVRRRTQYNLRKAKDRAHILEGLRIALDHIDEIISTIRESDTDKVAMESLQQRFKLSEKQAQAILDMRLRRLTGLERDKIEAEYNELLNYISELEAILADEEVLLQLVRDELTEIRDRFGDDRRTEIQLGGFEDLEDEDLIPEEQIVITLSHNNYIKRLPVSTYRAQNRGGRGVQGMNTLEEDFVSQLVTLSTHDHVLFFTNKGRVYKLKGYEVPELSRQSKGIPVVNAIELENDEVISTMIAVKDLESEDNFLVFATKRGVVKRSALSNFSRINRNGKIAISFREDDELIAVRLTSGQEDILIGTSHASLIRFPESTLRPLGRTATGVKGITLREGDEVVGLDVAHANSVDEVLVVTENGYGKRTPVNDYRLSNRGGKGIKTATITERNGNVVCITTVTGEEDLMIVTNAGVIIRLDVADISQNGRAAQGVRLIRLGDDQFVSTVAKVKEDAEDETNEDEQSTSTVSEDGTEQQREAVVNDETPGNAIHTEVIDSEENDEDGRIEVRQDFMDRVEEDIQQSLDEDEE

Escherichia coli = test: Antibacterial activity against Escherichia coli ATCC 25922; type: functional
Staphylococcus aureus = test: Antibacterial activity against Staphylococcus aureus ATCC 29213; type: functional
DNA gyrase = DNA gyrase (Escherichia coli, UniProt P0AES4+P0AES6); test: Inhibition of DNA gyrase supercoiling in Escherichia coli ATCC 25922; type: protein-complex assay

Row | Compound | IC50 [1] | Activity [2] | Activity [3] | MIC (Escherichia coli) | MIC (Staphylococcus aureus) | IC50 (DNA gyrase)
1 | CCc1c2s[nH]c(=O)c2c(=O)n2ccc(-c3ccncc3)cc12 | 8.1 µM | inactive | inactive | 0.25 µg/mL (≈ 0.773 µM) | 0.125 µg/mL (≈ 0.387 µM) | 0.4 µM
2 | CCc1c2s[nH]c(=O)c2c(=O)n2ccc(N3CCNCC3)cc12 | 37 µM | inactive | inactive | 4 µg/mL (≈ 12.1 µM) | 16 µg/mL (≈ 48.4 µM) | 14 µM
3 | CCn1cc(C(=O)O)c(=O)c2cc(F)c(N3CCNCC3)cc21 [NORFLOXACIN] |  |  |  | 0.06 µg/mL (≈ 0.188 µM) | 0.5 µg/mL (≈ 1.57 µM) | 
4 | O=C(O)c1cn(C2CC2)c2cc(N3CCNCC3)c(F)cc2c1=O [CIPROFLOXACIN] |  |  |  |  | 0.25 µg/mL (≈ 0.754 µM) | 
5 | CCc1c2s[nH]c(=O)c2c(=O)n2ccc(-c3cc(C)nc(C)c3)cc12 | 6.3 µM | inactive | inactive | 1 µg/mL (≈ 2.85 µM) | 0.125 µg/mL (≈ 0.356 µM) | 0.2 µM
6 | CCc1c2s[nH]c(=O)c2c(=O)n2ccc(N3CCC(N(C)C)C3)cc12 (racemic) | 79 µM | inactive | inactive | 4 µg/mL (≈ 11.2 µM) | 8 µg/mL (≈ 22.3 µM) | 24 µM
